A selection: hits, their analogues and other compounds. The true share with any hit is near 2.4%.
EWS-Fli block – EWS/Fli-driven NR0B1 reporter inhibitors, primary screen, A673 cells, NR0B1 luciferase, luminescence, MLPCN library; viability-normalised; AID 651661, 2012; inhibition, % at 12.6 µM; actives 0.67% (n = 350,000);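 active = mean inhibition of at least 50% after viability correction, with every replicate also passing that limit; inconclusive = mean reaches 50% but only one of two replicates passes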;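 also: firefly luciferase signal divided by Alamar Blue viability fluorescence both relative to DMSO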
E-selectin induc – E-selectin induction in HUVECs, primary screen, imaging, HUVEC, immunofluorescence imaging, single point; normalized: neutral wells 0, TNF-alpha wells 100; actives 0.37% (n = 260,000); activation, % at 7.58 µM; AID 686992, 2013;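 active = mean E-selectin-positive cell signal at least 10% of the positive control, reached in at least 60% of replicates, without over 20% cell loss; inconclusive = no rule given, readout overlaps actives, possibly toxicity-flagged; inactive = the rest, including those meeting only one limit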
Target sequence (P16581 whole entry, looked up): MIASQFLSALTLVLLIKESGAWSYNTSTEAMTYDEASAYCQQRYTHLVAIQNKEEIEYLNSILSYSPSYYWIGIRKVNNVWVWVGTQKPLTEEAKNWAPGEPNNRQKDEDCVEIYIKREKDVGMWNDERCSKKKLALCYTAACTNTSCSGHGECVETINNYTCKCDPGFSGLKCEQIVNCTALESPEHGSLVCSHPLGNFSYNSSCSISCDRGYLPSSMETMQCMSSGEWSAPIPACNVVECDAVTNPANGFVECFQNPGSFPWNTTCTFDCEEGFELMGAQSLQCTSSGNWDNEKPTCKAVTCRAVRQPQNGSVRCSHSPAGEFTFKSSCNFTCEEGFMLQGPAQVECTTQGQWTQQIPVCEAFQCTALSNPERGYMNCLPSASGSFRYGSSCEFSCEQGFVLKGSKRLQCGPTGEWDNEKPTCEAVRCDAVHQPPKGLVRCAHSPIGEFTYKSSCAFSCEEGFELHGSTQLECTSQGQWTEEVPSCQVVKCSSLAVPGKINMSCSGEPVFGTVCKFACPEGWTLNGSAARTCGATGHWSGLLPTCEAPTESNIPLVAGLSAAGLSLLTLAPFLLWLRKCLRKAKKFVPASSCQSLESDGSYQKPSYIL
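Assay system: HUVEC, human umbilical vein endothelial cells / Amount: 3,000 HUVEC/well / Controls: TNF-alpha positive control, DMSO neutral control / Compound dosing: single concentration / Medium: EGM-2 over gelatin coat / Evaluation: percent E-selectin-positive cells / Signal: immunofluorescence imaging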
Ecoli rRNA inh – reduced GFP signal of wild-type E. coli, primary screen, bacterial rRNA inhibitor project, GFP/RFP fluorescence, OD600, single point | E. coli WT GFP vs humanized-ribosome RFP mutants, 24 h; stronger effect = lower value; DMSO median 0, no signal -100 | GFP signal change (wild-type ribosome), % (test concentration not listed) | actives 1.6% (n = 350,000);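 active = significant combined selectivity score with lowered wild-type GFP, culture density cut under 30%, mutant RFP and density less affected; inactive = any of these conditions unmet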
LGR2 antag – inhibitors of bursicon-induced LGR2 CRE-luciferase signal, primary screen, cell-based, HEK293, CRE-luciferase reporter, bursicon stimulation. bursicon-stimulated, 4 h. inhibition, % at 9.99 µM. actives 0.35% (n = 380,000). AID 720647, 2013;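 active = drop in luminescence signal, shown as inhibition above about 50% in the replicate tests, limit read from the data, passing the limit was not always enough; inconclusive = probably only some replicates passing the limit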;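 also: agonist challenge used bursicon conditioned medium at about half maximal strength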
AID977621 – growth inhibition of wild-type GFP E. coli, dose response, H69 mutant RFP, cherry-pick; shares compounds with Ecoli rRNA inh; E. coli wild-type GFP strain growth, fluorescence, 24 h; activity change, negative = inhibition at 50 µM; 1,900 tested, under 10 active; AID 977621, 2014;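 active = Wild-type ribosome reporter drop at least double the humanized mutant ribosome reporter drop, growth loss under a set limit; inconclusive = no clear call, values can overlap the other calls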;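 also: wild-type GFP and H69 mutant RFP strains grown together 50/50 in each well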
AID977628 – E. coli growth inhibition, wild-type GFP versus h24 humanized RFP strain, dose response, h24 mutant RFP vs wild-type GFP, cherry-pick. 1,900 tested, under 10 active. activity change, negative = inhibition at 50 µM. E. coli WT GFP strain growth, fluorescence, 24 h. AID 977628, 2014. shares compounds with Ecoli rRNA inh;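 active = compound lowering the normal-ribosome reporter at least twice as much as the humanized-ribosome reporter, growth loss under a set limit; inconclusive = no clear call, values can overlap the other calls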;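 also: wild-type GFP and h24 humanized RFP strains co-cultured 1 to 1 per well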
Active calls of the source: *; ? = inconclusive; · = no result shown; ! = a repeat was not active.

SMILES | EWS-Fli block | E-selectin induc | Ecoli rRNA inh | LGR2 antag | AID977621 | AID977628
O=C(CN1CCCCC1)Nc1ccccc1-c1ccccc1 | 7 | · | -15* | -2 | -2.8 | ·
COc1ccc(S(=O)(=O)N2CCCCN3[C@@H](CO)[C@H](c4ccc(-c5cccnc5)cc4)[C@@H]3C2)cc1 | · | 0 | -6 | 34 | · | ·
CC1(C)CC2CC(C)(CN2c2ncnc3ccccc23)C1 (stereo not given) | 13 | · | -27* | 8 | -0.47 | ?
COc1ccccc1C1CC(c2ccc(Br)cc2)=NN1C(=O)c1cccnc1 (stereo not given) | · | · | · | 5 | · | ·
O=C(COC(=O)CCC(=O)c1ccc(F)cc1)Nc1cccc(S(=O)(=O)N2CCCC2)c1 | 2 | ? | -21* | 3 | -21 | -11
CN1CCN(CC(=O)c2cc(C(C)(C)C)c(O)c(C(C)(C)C)c2)CC1 | 9 | · | -31* | 11 | -2.8 | -9.3
O=C1N[C@H](Cc2ccccc2)COCc2cnnn2CC[C@@H]1Cc1cccc(F)c1 | · | · | 0 | · | · | ·
O=C(/C=C/c1ccccc1)C1C(=O)c2ccccc2C1=O | 12 | · | · | -1 | · | ·
O=C(NC(=S)NCc1ccc(-c2nc3ccccc3s2)cc1)c1ccco1 | · | 0 | · | -56 | · | ·
COc1ccc(NC(=O)CSc2nnc(Cc3ccccc3)o2)c(OC)c1 | 9 | · | -24* | 5 | -23 | -20
CCOC(=O)c1sc(NC(=O)CN2CCN(c3ccccc3)CC2)nc1C | -3 | 0 | -20* | -2 | · | -19
COc1ccc(CC(=O)Oc2ccc(C)cc2C)cc1 | 10 | 0 | -23* | 1 | -5.7 | -5.9
C=CCN(CC=C)C(=O)c1ccc2nc(Cc3ccc(OC)c(OC)c3)oc2c1 | -9 | 0 | -33* | -16 | · | ?
C[C@H](CO)N1C[C@H](C)[C@H](CN(C)C(=O)Nc2ccccc2)Oc2ncc(/C=C/c3ccccc3)cc2C1=O | 0 | 0 | -8 | 4 | · | ·
CN(C)C(=O)C1C2NC(=S)N(c3cccc(Cl)c3)C1(C)Oc1ccc(Cl)cc12 (stereo not given) | 4 | · | -22* | -6 | -2.2 | ·
COCc1nnc(NC(=O)c2ccc(S(=O)(=O)N3CCCC3)cc2)o1 | 5 | -1 | -23* | -10 | -16 | ·
Cc1ccc(S(=O)(=O)N(C(=O)c2ccncc2)c2ccc(OC(=O)c3ccncc3)cc2)c(C)c1 | 13 | -2 | -18* | 26 | 1.9 | 0.88
COc1ccc(N(C)S(=O)(=O)c2cccc(C(=O)NC3CCCCC3C)c2)cc1 (stereo not given) | 3 | · | -27* | -8 | -6.9 | ·
COC(=O)c1ccc(NS(=O)(=O)c2ccc(OC)cc2)cc1 | · | · | 1 | 3 | · | ·
CC(C)CC#Cc1ccc([C@H]2[C@@H](CO)N3CCCCN(S(=O)(=O)c4ccc(F)cc4)C[C@@H]23)cc1 | 3 | 0 | 1 | 4 | · | ·
CC(=O)c1cccc(NC(=O)COC(=O)CCC(=O)c2ccc(F)cc2)c1 | 0 | 0 | -17* | -8 | -1.8 | ·
COc1cc(OC)nc(Oc2ccccc2C(=O)Oc2ccc(C)cc2)n1 | 0 | · | -24* | -5 | -21 | ·
Cc1ccc(S(=O)(=O)N2CCCN(S(=O)(=O)c3ccccc3Br)CC2)cc1 | -12 | -1 | -17* | -14 | -17 | ?
CCCC(=O)N(CCc1ccc(OC)cc1)Cc1nc2ccccc2c(=O)[nH]1 | -7 | · | -21* | 0 | · | -7.7
COc1cccc(C(=O)/C=C/Nc2ccc(S(=O)(=O)Nc3onc(C)c3C)cc2)c1 | -5 | -3 | 10 | 7 | · | ·
Cc1ccc(NC(=O)c2ccc([N+](=O)[O-])o2)c(C)c1 | 11 | · | -33* | -21 | · | -16
Cc1c(C)n(C(=O)CN2CCC(C(N)=O)CC2)c2ccccc12 | · | · | · | -6 | · | ·
